Published values pooled from the literature.
Each line is one published result; the experiments were not run side by side. pIC50: −log10 of the molar value.
Cell line: HeLa
Effect on: cell growth or viability

SMILES	method	time	endpoint	value
CC[C@@]1(OC(=O)[C@@H](N)Cc2ccccc2)C(=O)OCc2c1cc1n(c2=O)Cc2cc3cc4c(cc3nc2-1)OCO4	MTT	–	pIC50	7.19
C[C@]12CCC(=O)C[C@@H]1CC[C@@H]1[C@@H]2CC[C@@]2(C)[C@H]1CC[C@]2(C)O	MTT	24 h	pIC50	4.56
Nc1cc(I)c(I)cc1N	–	72 h	pIC50	4.82
CC[C@@]1(OC(=O)[C@@H]2CCCN2)C(=O)OCc2c1cc1n(c2=O)Cc2cc3cc4c(cc3nc2-1)OCO4	MTT	–	pIC50	6.70
COc1c2c(cc3c1OCO3)[C@]13C=C[C@H](OC)C[C@@H]1[N@](C2)C[C@H]3OC(=O)c1ccoc1	WST-1	48 h	pIC50	< 5.00
Nc1cc(Br)c(Br)cc1N	–	72 h	pIC50	4.70
[Cl-].[Cl-].[Co+2]	MTT	48 h	pIC50	< 3.82
COc1ccc(C=NNC(=S)Nc2ccc(C#N)cc2)cc1	–	72 h	IC50	31 µg/mL
N.N.[Cl][Pt][Cl]	MTT	24 h	pIC50	5.63
CC[C@H](C)[C@H](N)C(=O)O[C@]1(CC)C(=O)OCc2c1cc1n(c2=O)Cc2cc3cc4c(cc3nc2-1)OCO4	MTT	–	pIC50	6.91
COc1cc(C(=O)c2cc3c(-c4ccccc4)c(OC)ccc3o2)cc(OC)c1OC	–	–	pIC50	4.60
CSc1ccc(NC(=S)NN)cc1	–	72 h	IC50	18 µg/mL
CC[C@@]1(OC(=O)C(C)c2cccc(C(=O)c3ccccc3)c2)C(=O)OCc2c1cc1n(c2=O)Cc2cc3cc4c(cc3nc2-1)OCO4 (stereo partly shown)	MTT	–	pIC50	6.57
N#Cc1ccc(NC(=S)NN)cc1	–	72 h	IC50	11 µg/mL
CC[C@@]1(OC(=O)C(C)c2ccc(CC(C)C)cc2)C(=O)OCc2c1cc1n(c2=O)Cc2cc3cc4c(cc3nc2-1)OCO4 (stereo partly shown)	MTT	–	pIC50	< 5.30
CC(C)[C@]12O[C@H]1[C@@H]1O[C@]13[C@]1(O[C@H]1C[C@H]1C4=C(CC[C@@]13C)C(=O)OC4)[C@@H]2O	thymidine uptake	24 h	pIC50	7.92
CC[C@@]1(O)C(=O)OCc2c1cc1n(c2=O)Cc2cc3cc4c(cc3nc2-1)OCO4	MTT	72 h	pIC50	7.59
N#Cc1ccc(NC(=S)NN=Cc2ccc(F)cc2)cc1	–	72 h	IC50	68 µg/mL
O=C(Cc1ccc2ccccc2c1)N[C@H](Cc1ccccc1)C(=O)N[C@@H](Cc1ccccc1)C(=O)N[C@@H](Cc1ccc(OP(=O)(O)O)cc1)C(=O)O	MTT	48 h	pIC50	< 3.30
